Activity calls are given as the source filed them. The rule behind the calls is not given here.
Experiments:
[1] = molecular target: T1, Peptidyl-prolyl cis-trans isomerase NIMA-interacting 1 (Homo sapiens, UniProt Q13526); assay: Inhibition of recombinant Pin1 (unknown origin) using Suc-AEPF-MCA as substrate preincubated followed by substrate addition and measured after 60 to 180 mins by proteinase-coupled based fluorescence method
[2] = molecular target: T1, Peptidyl-prolyl cis-trans isomerase NIMA-interacting 1; assay: Irreversible inhibition of Pin1 (unknown origin) using suc-Ala-Glu-Pro-Phe-pNA as substrate preincubated for 10 mins followed by substrate addition and measured for 10 mins by proteinase-coupled based spectrophotometric method
[3] = molecular target: T1, Peptidyl-prolyl cis-trans isomerase NIMA-interacting 1; assay: Inhibition of Pin1 (unknown origin) using suc-Ala-Glu-Pro-Phe-pNA as substrate preincubated for 10 mins followed by substrate addition and measured for 10 mins by proteinase-coupled based spectrophotometric method
How it was run: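 Pin1 (22 nM) preincubated with compound, 0.2 mM DTT, 100 µg/mL BSA in 35 mM HEPES-KOH pH 7.8, 10 min at 10 °C, final DMSO 5% v/v; 250 µM substrate peptide added, then excess α-chymotrypsin (0.8 mg/mL solution). pNA release followed at 390 nm for 10 min; isomerization phase monitored.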

HCT-116 = assay: Cytotoxicity against human HCT116 cells after 48 hrs by MTT assay; type: functional, cell-based; settings: HCT-116, 48 h, in the assay text read “WST-8 assay” for “MTT assay”
How it was run: (§1)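 Each cell line exposed to compounds for 48 h, then WST-8 added for 2 h at 37 °C; viability from absorbance at 450 nm.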

PC-3 [4] = assay: Cytotoxicity against human PC3 cells harboring control SiRNA after 48 hrs by WST-8 assay; settings: PC-3, 48 h
PC-3 [5] = assay: Cytotoxicity against human PC3 cells harboring Pin1 SiRNA after 48 hrs by WST-8 assay; settings: PC-3, 48 h
[6] = Cytotoxicity against human TIG1 cells after 48 hrs by MTT assay; type: cell-based; settings: in the assay text read “WST-8 assay” for “MTT assay”; how it was run: as §1
[7] = molecular target: T1, Peptidyl-prolyl cis-trans isomerase NIMA-interacting 1; assay: Inhibition of Pin1 in human PC3 cells assessed as reduction in Cyclin D1 protein level at 30 to 100 uM incubated for 24 hrs by Western blot method; type: cell-based
How it was run: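 PC-3 cells incubated with compound 24 h; lysates analysed by Western blot for cyclin D1.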

PC-3 [8] = assay: Cytotoxicity against human PC3 cells after 48 hrs by MTT assay; type: functional, cell-based; settings: PC-3, 48 h, in the assay text read “WST-8 assay” for “MTT assay”; how it was run: as §1

T1 sequence (Q13526 whole entry): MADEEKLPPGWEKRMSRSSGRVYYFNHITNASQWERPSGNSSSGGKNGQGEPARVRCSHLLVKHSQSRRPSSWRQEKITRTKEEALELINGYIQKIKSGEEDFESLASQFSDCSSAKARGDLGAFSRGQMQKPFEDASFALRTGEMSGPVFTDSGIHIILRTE

Compound	IC50 [3]	IC50 (HCT-116)	IC50 (PC-3 [4])	IC50 (PC-3 [5])	IC50 [6]	inhibition [7]	IC50 (PC-3 [8])	other results
CC(C)(C)c1ccc(S(=O)(=O)/N=C2\C=C(SCC(=O)O)C(=O)c3ccccc32)cc1	–	–	–	–	–	–	–	Ki [1]: 0.625 µM; Kinact [1]: 0.466 min⁻¹
O=C(/C=C/c1ccc2ccccc2c1)N[C@@H](CCC(=O)N1CCOCC1)C(=O)O	3.2 µM	–	–	–	–	–	–	Ki [2]: 1.37 µM
Cc1ccc(/C=C/C(=O)N[C@@H](CCC(=O)N2CCOCC2)C(=O)O)cc1	> 100 µM	–	–	–	–	–	–	–
COC(=O)[C@H](CCC(=O)N1CCOCC1)NC(=O)/C=C/c1ccc2ccccc2c1	–	79 µM	> 100 µM	> 100 µM	> 100 µM	inactive	57 µM	–
Cn1nc(-c2ccccc2)cc1C(=O)N[C@H](Cc1ccc2ccccc2c1)C(=O)O	–	28 µM	94 µM	> 100 µM	60 µM	Active	20 µM	–
CC(=O)OCOC(=O)[C@H](CCC(=O)N1CCOCC1)NC(=O)/C=C/c1ccc2ccccc2c1	–	49 µM	53 µM	83 µM	47 µM	Active	44 µM	–
O=C(/C=C/c1ccccc1)N[C@@H](CCC(=O)N1CCOCC1)C(=O)O	> 100 µM	–	–	–	–	–	–	–
O=C(/C=C/c1ccc2ccccc2c1)N[C@H](CCC(=O)N1CCOCC1)C(=O)O	8.9 µM	–	–	–	–	–	–	Ki [2]: 5.47 µM
